One assay deals with A549. Kind of assay: Antiproliferative activity against human A549 cells after 3 days by sulforhodamine B assay. Format: functional. The settings on record: A549, 72 h, read-out: ED50 (the source's name). Summed up: (§1)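 Cells were seeded from freshly trypsinized suspensions at 1500–7500 cells/well and dosed from DMSO-diluted stock. After 3 days of culture, attached cells were fixed with cold 50% TCA and stained with 0.4% SRB. Bound dye was solubilized and absorbance read at 562 nm. ED50 is the concentration giving 50% growth reduction versus untreated cells, averaged from at least three independent determinations. Cells were grown in RPMI-1640 with 25 mM HEPES, 10% FBS and kanamycin.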

A further assay relates to HCT-8. Description: Antiproliferative activity against human HCT8 cells after 3 days by sulforhodamine B assay. The settings on record: HCT-8, 72 h, read-out: ED50 (the source's name). The class given is functional. Summed up:
as §1

A further assay relates to MCF7. Kind of assay: Antiproliferative activity against human MCF7 cells after 3 days by sulforhodamine B assay. The class given is functional. The settings on record: MCF7, 72 h, read-out: ED50 (the source's name).
For the next assay, the system named is 1A9. Description: Antiproliferative activity against human 1A9 cells after 3 days by sulforhodamine B assay. To be noted: 1A9, 72 h, read-out: ED50 (the source's name). Format: functional. Summed up: as §1
(In SRB staining, fixed cells bind dye roughly in proportion to their protein.)

In the next assay the test system is PC-3. Kind of assay: Antiproliferative activity against human PC3 cells after 3 days by sulforhodamine B assay. The class given is functional. The settings on record: for pEC50: PC-3, 72 h, read-out: ED50 (the source's name). Summed up:
as §1

A further assay has as its system HepG2. Description: Antiproliferative activity against human HepG2 cells after 3 days by sulforhodamine B assay. The class given is functional. To be noted: for pEC50: HepG2, 72 h, read-out: ED50 (the source's name). Summed up: as §1
The next assay deals with KB. Kind of assay: Antiproliferative activity against human KB cells after 3 days by sulforhodamine B assay. To be noted: 72 h, read-out: ED50 (the source's name). Format: functional. Summed up: as §1
Assay [1] in a line: Antiproliferative activity against human KBVIN cells expressing P-glycoprotein after 3 days by sulforhodamine B assay. To be noted: 72 h, read-out: ED50 (the source's name). The class given is functional. In a few lines: as §1
Assay [2] can be described thus: Antiproliferative activity against human CL1-5 cells. The class given is functional. The settings on record: read-out: ED50 (the source's name).
Assay [3] can be described thus: Effect on MAD1 mRNA expression in human CL1-5 cells at 0.05 ug/ml after 24 hrs by RT-PCR relative to DMSO control. The class given is functional.
Assay [4] is described as follows: Effect on MAD2 mRNA expression in human CL1-5 cells at 0.05 ug/ml after 24 hrs by RT-PCR relative to DMSO control. The class given is functional.
A short description of assay [5]: Effect on securin mRNA expression in human CL1-5 cells at 0.05 ug/ml after 24 hrs by RT-PCR relative to DMSO control. Format: functional.
Assay [6] in a line: Effect on separase mRNA expression in human CL1-5 cells at 0.05 ug/ml after 24 hrs by RT-PCR relative to DMSO control. Format: functional.
A short description of assay [7]: Effect on dynein1 mRNA expression in human CL1-5 cells at 0.05 ug/ml after 24 hrs by RT-PCR relative to DMSO control. The class given is functional.
Assay [8] in a line: Effect on dynactin mRNA expression in human CL1-5 cells at 0.05 ug/ml after 24 hrs by RT-PCR relative to DMSO control. Format: functional.
Assay [9] in a line: Effect on KNSL1 mRNA expression in human CL1-5 cells at 0.05 ug/ml after 24 hrs by RT-PCR relative to DMSO control. Format: functional.
Assay [10] can be described thus: Upregulation of MAD2L1 transcript in human CL1-5 cells at 0.05 ug/ml after 24 hrs by semi-quantitative RT-PCR. The class given is functional, cell-based. Summed up:
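CL1-5 cells were seeded at 2.5×10^5 per 60 mm dish and grown 48 h in RPMI with 10% FBS at 37 °C in 5% CO2. Cells then received DMSO or 0.05 μg/mL compound for 24 h. Total RNA was extracted with TRIzol and MAD2L1 was amplified by RT-PCR, with Gβ-like as the control transcript, and bands were compared on gel.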

A short description of assay [11]: Effect on cyclinB mRNA expression in human CL1-5 cells at 0.05 ug/ml after 24 hrs by RT-PCR relative to DMSO control. Format: functional.
Assay [12] is described as follows: Effect on CDK1 mRNA expression in human CL1-5 cells at 0.05 ug/ml after 24 hrs by Affymetrix GeneChip microarray relative to DMSO control.
Assay [13] is described as follows: Effect on NEK2A mRNA expression in human CL1-5 cells at 0.05 ug/ml after 24 hrs by Affymetrix GeneChip microarray relative to DMSO control.
Assay [14] is described as follows: Effect on Aurora A mRNA expression in human CL1-5 cells at 0.05 ug/ml after 24 hrs by Affymetrix GeneChip microarray relative to DMSO control.
Assay [15] is described as follows: Effect on Aurora B mRNA expression in human CL1-5 cells at 0.05 ug/ml after 24 hrs by Affymetrix GeneChip microarray relative to DMSO control.

pEC50: −log10 of the molar value. Activity calls are given as the source filed them. The rule behind the calls is not given here.

`COC1=C(CCC(C)C)C(=O)/C(=C(O)/C=C/c2ccccc2)C(=O)C1(CCC(C)C)CCC(C)C`: the pEC50 was 4.74 with A549; 4.89 in the assay with HCT-8; 4.60 in the assay with MCF7; 4.79 in the assay on 1A9; 4.76 in the assay with KB; 4.69 in assay [1]. Besides, the ED50 entry in the assay with PC-3 and with HepG2 was “inactive” in each case.

In the case of `COC1=C(CC(C)C)C(=O)/C(=C(O)/C=C/c2ccccc2)C(=O)C1(CC(C)C)CC(C)C`, the pEC50 with A549 was 5.36; in the assay with HCT-8 it was 5.12; in the assay with MCF7 it was 5.43; in the assay on 1A9, 5.10; with PC-3, 4.91; with HepG2 it was 4.84. Also, the figures for the pEC50 (in the assay with KB; in assay [1]) were 5.10 and 5.09, respectively.

As to `CCCC1(CC=C(C)C)C(=O)C(C(=O)/C=C/c2ccccc2)=C(O)C(CCC)(CCC)C1=O` (stereo not drawn), the pEC50 was 5.15 in the assay on A549; 5.17 with HCT-8; 5.24 in the assay with MCF7; 5.08 in the assay with PC-3; 5.19 in the assay with HepG2; 5.09 with KB. Moreover, the pEC50 in assay [1] was 5.14.

Regarding `CCCOC1=C(CCC)C(=O)/C(=C(O)/C=C/c2ccccc2)C(=O)C1(CCC)CCC`, the pEC50 with A549 was 5.72; in the assay with HCT-8, 5.59; in the assay on MCF7 it was 5.80; in the assay with 1A9, 5.70; with PC-3 it was 5.07; in the assay with HepG2 it was 5.08. In addition, the pEC50 was 5.57 in the assay with KB and 5.62 in [1].

Consider `CCCC1=C(OCC)C(CCC)(CCC)C(=O)/C(=C(O)\C=C\c2ccccc2)C1=O`, for which the pEC50 in the assay with A549 was 5.34; in the assay with HCT-8, 5.25; in the assay on MCF7, 5.59; in the assay on 1A9, 5.37; in the assay with PC-3 it was 4.90; in the assay with HepG2, 4.95. In addition, the figures for the pEC50 (with KB; in assay [1]) were 5.19 and 5.46, respectively.

On to `CCCCC1=C(OC)C(CCCC)(CCCC)C(=O)/C(=C(O)\C=C\c2ccccc2)C1=O`, for which the pEC50 was 5.19 with A549; 5.11 with HCT-8; 5.36 in the assay on MCF7; 5.23 with 1A9; 4.89 in the assay with PC-3; 4.62 with HepG2. Further, the pEC50 is 5.15 with KB and 5.07 in assay [1].

In the case of `COC1=C(C)C(O)=C(C(=O)/C=C/c2ccccc2)C(=O)C1(C)C` [DESMOSDUMOTIN C], the pEC50 in the assay on A549 was 4.95; in the assay on HCT-8, 4.93; in the assay with 1A9, 4.95; with PC-3, 4.45; in the assay on KB, 4.89; in assay [1] it was 5.02.

Turning to `CCCC1=C(OC)C(CCC)(CCC)C(=O)/C(=C(O)\C=C\c2ccccc2)C1=O`, the pEC50 with A549 was 5.44; in the assay with HCT-8 it was 5.46; in the assay on 1A9 it was 5.43; with PC-3, 5.09; in the assay on KB, 5.34; in [1] it was 5.47.

Consider `CCCC1=C(OCCC(C)C)C(CCC)(CCC)C(=O)/C(=C(O)\C=C\c2ccccc2)C1=O`, for which the pEC50 is 4.95 in the assay on A549; 4.82 with HCT-8; 5.04 in the assay with MCF7; 4.77 in the assay on PC-3; 4.81 with HepG2; 4.97 in the assay on KB. In addition, in assay [1], the pEC50 was 4.72.

Take `CCCC1=C(OCC(C)C)C(CCC)(CCC)C(=O)/C(=C(O)\C=C\c2ccccc2)C1=O`: the pEC50 in the assay with A549 is 5.77; in the assay with HCT-8 it was 5.10; with MCF7, 5.36; with 1A9 it was 5.16; in the assay on PC-3, 4.91; in the assay with HepG2, 4.87. The pEC50 with KB is 5.32; in [1], 5.39.

In the case of `CCCC1=C(OC)C(CCC)(CCC)C(=O)/C(=C(O)\C=C\c2ccc(Br)cc2)C1=O`, the pEC50 in assay [2] is 6.96; with A549, 5.70; with HCT-8 it was 5.59; with 1A9, 5.72; in the assay with PC-3, 5.33; with KB, 5.74. For the same molecule, the pEC50 in assay [1] is 5.74. In addition, the “fold change (FC)” value in [3], in assay [4], in assay [5], in [6], in assay [7] and in assay [8] was 2 each time. For the same molecule, the “fold change (FC)” value in assay [9], in [11], in assay [12], in [13], in assay [14] and in assay [15] was 2 throughout. The outcome in [10] was Active.

Turning to `CCCCOC1=C(CCC)C(=O)/C(=C(O)/C=C/c2ccccc2)C(=O)C1(CCC)CCC`, the pEC50 is 5.15 in the assay on A549; 5.06 with HCT-8; 5.28 with MCF7; 5.02 with PC-3; 5.10 in the assay on HepG2; 5.10 with KB. The pEC50 in assay [1] is 5.05.

As to `CCCC1=C(OC)C(CCC)(CCC)C(=O)/C(=C(O)\C=C\c2ccc(I)cc2)C1=O`, the pEC50 is 5.85 with A549; 5.96 in the assay with HCT-8; 5.74 with MCF7; 5.74 in the assay with 1A9; 5.55 with PC-3; 5.62 in the assay with HepG2. The pEC50 in the assay with KB is 5.82; in assay [1], 5.85.

In the case of `CC[C@]1(O)C[C@H]2CN(CCc3c([nH]c4ccccc34)[C@@](C(=O)OC)(c3cc4c(cc3OC)N(C=O)[C@H]3[C@@](O)(C(=O)OC)[C@H](OC(C)=O)[C@]5(CC)C=CCN6CC[C@]43[C@@H]65)C2)C1` [VINCRISTINE], the pEC50 in the assay on A549 was 8.32; in the assay on HCT-8, 7.62; in the assay with MCF7, 7.92; in the assay with PC-3, 7.92; in the assay on HepG2, 8.54; in the assay on KB, 8.62. In addition, the pEC50 in assay [1] was less than 7.00.

For `CC(=O)O[C@H]1C(=O)[C@@]2(C)[C@H]([C@H](OC(=O)c3ccccc3)[C@]3(O)C[C@H](OC(=O)[C@H](O)[C@@H](NC(=O)c4ccccc4)c4ccccc4)C(C)=C1C3(C)C)[C@]1(OC(C)=O)CO[C@@H]1C[C@@H]2O` [PACLITAXEL], the pEC50 is 8.59 in the assay on A549; less than 7.00 in the assay on HCT-8; less than 7.00 with MCF7; 8.68 in the assay on 1A9; 8.05 in the assay on PC-3; less than 7.00 in the assay with HepG2. Also, the figures for the pEC50 (in the assay on KB; in [1]) were 8.54 and less than 7.00, respectively.

For the molecule `CCCOC1=C(CCC)C(=O)/C(=C(O)/C=C/c2ccc(I)cc2)C(=O)C1(CCC)CCC`, the pEC50 is 5.09 in the assay on A549; 5.11 with HCT-8; 5.29 with MCF7; 5.02 with PC-3; 5.14 with HepG2; 5.19 with KB. The pEC50 in [1] was 5.21.

With `COC1=C(CC=C(C)C)C(=O)/C(=C(O)/C=C/c2ccccc2)C(=O)C1(CC=C(C)C)CC=C(C)C` [3,3,5-TRIPRENYLDESMOSDUMOTIN C], the pEC50 was 4.99 in the assay with A549; 4.86 in the assay with HCT-8; 5.09 with MCF7; 4.91 in the assay with PC-3; 4.95 in the assay on HepG2; 4.88 with KB. In addition, in assay [1], the pEC50 is 5.05.

For the origin of these results see ChEMBL document CHEMBL1681672, “Antitumor agents 283. Further elaboration of desmosdumotin C analogs as potent antitumor agents: activation of spindle assembly checkpoint as possible mode of action” (2011).
